Source: ChEMBL document CHEMBL1127474, “Synthesis and antifungal activity of novel cationic pneumocandin B(o) derivatives” (J Med Chem, 1994)
Converted amounts (≈) assume the structure as drawn. *1 amine or outer side, *2 acyl side, *3 side chain or, on linkers, in order; H or OH if unused. Where a SMILES comes first, the peptide text is derived from it. Bridges are numbered along the chain shown (N, C = ends). [ ]: non-standard residue; d: D form. The star is where a group is joined. Orn(4R-OH,5R-OH) = O=C([C@H](C[C@@H](O)[C@@H](O)N[*:3])N[*:1])[*:2]; hTyr(3S-OH,4S-OH) = N[C@H](C(=O)O)[C@H](O)[C@@H](O)c1ccc(O)cc1; Gln(3R-OH) = NC(=O)C[C@@H](O)[C@H](N)C(=O)O; Orn(3R-OH) = NCC[C@@H](O)[C@H](N)C(=O)O; Pro(3S-OH) = O=C(O)[C@H]1NCC[C@@H]1O; Hyp = O=C(O)[C@@H]1C[C@@H](O)CN1; X1 = CCC(C)CC(C)CCCCCCCCC(=O)*

How the values were obtained:
Type in all cases: functional
[1] = tested on: Candida albicans; assay: In vitro concentration causing 50% inhibition of beta-(1,3)-D-glucan synthesis in a Candida albicans (MY 1208) membrane assay
[2] = tested on: Mus musculus; assay: In vivo dose administered ip bid on days 0-4 which increases the 28-day survival rate of Aspergillus fumigatus by 50%; settings: 672 h
Procedure, shortened: (§1)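 DBA/2 mice with disseminated A. fumigatus (MF5668) infection; compound given ip twice daily on days 0–4. Survival followed for 28 days; ED50 taken as the dose that raises the 28-day survival rate by 50%.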

[3] = tested on: Candida tropicalis; assay: In vitro minimum fungicidal concentration (MFC) against Candida tropicalis (MY 1012)
Procedure, shortened: (§2)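 Whole-cell broth microdilution assay against reference and clinical Candida isolates; the MFC is the median of at least four duplicate determinations.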

[4] = tested on: Mus musculus; assay: In vivo minimum dose administered intraperitoneally b.i.d. which decreases Candida albicans (MY 1055) colony forming units by 99.9% in target organ kidney assay
Procedure, shortened: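 Target organ kidney assay in congenitally immunodeficient DBA/2 mice infected with C. albicans MY1055 and dosed ip twice daily. Kidney CFU/g is compared with untreated controls, and ED99.9 is the lowest dose giving a 99.9% reduction.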

[5] = tested on: Kluyveromyces marxianus; assay: In vitro minimum fungicidal concentration (MFC) against Candida pseudotropicalis (MY 2099); procedure, shortened: as §2
[6] = tested on: Rattus norvegicus; assay: In vivo minimum dose administered subcutaneously b.i.d. which decreases the lung cyst count by 90% using PCP model in dexamethasone-immunosuppressed rats
Procedure, shortened: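 Acute Pneumocystis carinii pneumonia model in dexamethasone-immunosuppressed Sprague-Dawley rats dosed sc twice daily for 4 days. Lung cyst counts are compared with untreated controls, and ED90 is the lowest dose giving a 90% reduction.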

[7] = tested on: Candida parapsilosis; assay: In vitro minimum fungicidal concentration (MFC) against Candida parapsilosis (MY 1010); settings: Lodderomyces parapsilosis; procedure, shortened: as §2
[8] = tested on: Candida albicans; assay: In vitro minimum fungicidal concentration (MFC) against Candida albicans (MY 1055); procedure, shortened: as §2
[9] = tested on: Candida albicans; assay: In vitro minimum fungicidal concentration (MFC) against Candida albicans (MY 1208); settings: in the assay text read “MY 1028” for “MY 1208”; procedure, shortened: as §2
[10] = tested on: Mus musculus; assay: In vivo dose administered intraperitoneally bid on days 0-4 which increases the 28-day survival rate of Aspergillus fumigatus by 50%; settings: ip, 672 h; procedure, shortened: as §1

With `CCC(C)CC(C)CCCCCCCCC(=O)N[C@H]1C[C@@H](O)[C@@H](OCCN)NC(=O)[C@@H]2[C@@H](O)CCN2C(=O)[C@H]([C@H](O)CCN)NC(=O)[C@H]([C@H](O)[C@@H](O)c2ccc(O)cc2)NC(=O)[C@@H]2C[C@@H](O)CN2C(=O)[C@H]([C@@H](C)O)NC1=O` (stereo not given in full) the IC50 [1] was 1 nM, the ED50 [2] was 0.03 mg/kg and the MFC [3] was < 0.06 µg/mL. For the same molecule, the ED99.9 [4] was 0.09 mg/kg, the MFC [5] was < 0.06 µg/mL and the ED90 [6] was 0.019 mg/kg. The MFC [7] was 0.125 µg/mL (≈ 0.114 µM), the MFC [8] was 0.125 µg/mL (≈ 0.114 µM) and the MFC [9] was < 0.06 µg/mL.
`CCC(C)CC(C)CCCCCCCCC(=O)N[C@H]1C[C@@H](O)[C@@H](OCCN)NC(=O)[C@@H]2[C@@H](O)CCN2C(=O)[C@H]([C@H](O)CC(N)=O)NC(=O)[C@H]([C@H](O)[C@@H](O)c2ccc(O)cc2)NC(=O)[C@@H]2C[C@@H](O)CN2C(=O)[C@H]([C@@H](C)O)NC1=O` (stereo not given in full) showed an IC50 [1] of 11 nM, an ED50 [2] of 0.06 mg/kg and an MFC [3] of 0.25 µg/mL (≈ 0.226 µM). For the same molecule, the ED99.9 [4] was 0.78 mg/kg, the MFC [5] was 1 µg/mL (≈ 0.902 µM) and the ED90 [6] was 0.037 mg/kg. It also gave an MFC [7] of 1 µg/mL (≈ 0.902 µM), an MFC [8] of 0.125 µg/mL (≈ 0.113 µM) and an MFC [9] of 0.125 µg/mL (≈ 0.113 µM).
For `CCC(C)CC(C)CCCCCCCCC(=O)N[C@H]1C[C@@H](O)[C@@H](O)NC(=O)[C@@H]2[C@@H](O)CCN2C(=O)[C@H]([C@H](O)CC(N)=O)NC(=O)[C@H]([C@H](O)[C@@H](O)c2ccc(O)cc2)NC(=O)[C@@H]2C[C@@H](O)CN2C(=O)[C@H]([C@@H](C)O)NC1=O` (stereo partly drawn) (X1-[Orn(4R-OH,5R-OH)]T[Hyp][hTyr(3S-OH,4S-OH)][Gln(3R-OH)][Pro(3S-OH)]; lactam 1-C), the MFC [3] was 0.125 µg/mL (≈ 0.117 µM), the ED99.9 [4] was 6 mg/kg and the MFC [5] was 1 µg/mL (≈ 0.939 µM). It also gave an ED90 [6] of 0.15 mg/kg, an MFC [7] of 2 µg/mL (≈ 1.88 µM) and an MFC [8] of 0.5 µg/mL (≈ 0.469 µM). The ED50 [10] was > 20 mg/kg and the MFC [9] was 0.25 µg/mL (≈ 0.235 µM).
For `CCC(C)CC(C)CCCCCCCCC(=O)N[C@H]1C[C@@H](O)[C@@H](O)NC(=O)[C@@H]2[C@@H](O)CCN2C(=O)[C@H]([C@H](O)CCN)NC(=O)[C@H]([C@H](O)[C@@H](O)c2ccc(O)cc2)NC(=O)[C@@H]2C[C@@H](O)CN2C(=O)[C@H]([C@@H](C)O)NC1=O` (stereo partly drawn) (X1-[Orn(4R-OH,5R-OH)]T[Hyp][hTyr(3S-OH,4S-OH)][Orn(3R-OH)][Pro(3S-OH)]; lactam 1-C), the IC50 [1] was 10 nM, the ED50 [2] was > 20 mg/kg and the MFC [3] was < 0.06 µg/mL. It also gave an ED99.9 [4] of 0.375 mg/kg, an MFC [5] of 0.125 µg/mL (≈ 0.119 µM) and an ED90 [6] of 0.037 mg/kg. For the same molecule, the MFC [7] was 0.125 µg/mL (≈ 0.119 µM), the MFC [8] was < 0.06 µg/mL and the MFC [9] was < 0.06 µg/mL.
